ChEMBL document CHEMBL1143246, “Design and synthesis of bicyclic pyrimidinones as potent and orally bioavailable HIV-1 integrase inhibitors” (J Med Chem, 2008)

Tests used:
Liver microsomes [1] = experiment: Metabolic stability in rat liver microsomes in presence of NADPH and UDPGA; format: ADME, Microsome
In short: (§1)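 Multiple time points over 1 h: compound 1 µM with liver microsomes 1 mg/mL, in the presence of both UDPGA and NADPH; degradation followed by LC/MS/MS.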

[2] = Cmax in rhesus monkey at 10 mg/kg, po; format: ADME, organism-based, Macaca mulatta; set-up: dose 10 mg/kg, route oral; settings: in vivo
[3] = AUC in rhesus monkey at 10 mg/kg, po; format: ADME, organism-based, Macaca mulatta; set-up: dose 10 mg/kg, route oral; settings: plasma
[4] = AUC in rat at 10 mg/kg, po; settings: plasma
Homo sapiens = species: Homo sapiens; experiment: Protein binding in human plasma; settings: read-out: PPB (converted)
[5] = Half life in dog at 1 mg/kg, iv; format: ADME, organism-based, Canis lupus familiaris; set-up: dose 1 mg/kg, route intravenous; settings: in vivo
In short: (§2)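 In vivo PK: iv dosing in DMSO/PEG400/H₂O mixtures, oral dosing as methylcellulose suspension. Half-life was taken after iv dosing; AUC and Cmax after po dosing.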

Cytochrome P450 2C9 = Cytochrome P450 2C9 (Homo sapiens, UniProt P11712); experiment: Inhibition of CYP2C9; format: ADME
[6] = target: T1, DNA polymerase alpha catalytic subunit (Homo sapiens, UniProt P09884); experiment: Inhibition of human DNA polymerase alpha
T1 sequence (P09884 whole entry): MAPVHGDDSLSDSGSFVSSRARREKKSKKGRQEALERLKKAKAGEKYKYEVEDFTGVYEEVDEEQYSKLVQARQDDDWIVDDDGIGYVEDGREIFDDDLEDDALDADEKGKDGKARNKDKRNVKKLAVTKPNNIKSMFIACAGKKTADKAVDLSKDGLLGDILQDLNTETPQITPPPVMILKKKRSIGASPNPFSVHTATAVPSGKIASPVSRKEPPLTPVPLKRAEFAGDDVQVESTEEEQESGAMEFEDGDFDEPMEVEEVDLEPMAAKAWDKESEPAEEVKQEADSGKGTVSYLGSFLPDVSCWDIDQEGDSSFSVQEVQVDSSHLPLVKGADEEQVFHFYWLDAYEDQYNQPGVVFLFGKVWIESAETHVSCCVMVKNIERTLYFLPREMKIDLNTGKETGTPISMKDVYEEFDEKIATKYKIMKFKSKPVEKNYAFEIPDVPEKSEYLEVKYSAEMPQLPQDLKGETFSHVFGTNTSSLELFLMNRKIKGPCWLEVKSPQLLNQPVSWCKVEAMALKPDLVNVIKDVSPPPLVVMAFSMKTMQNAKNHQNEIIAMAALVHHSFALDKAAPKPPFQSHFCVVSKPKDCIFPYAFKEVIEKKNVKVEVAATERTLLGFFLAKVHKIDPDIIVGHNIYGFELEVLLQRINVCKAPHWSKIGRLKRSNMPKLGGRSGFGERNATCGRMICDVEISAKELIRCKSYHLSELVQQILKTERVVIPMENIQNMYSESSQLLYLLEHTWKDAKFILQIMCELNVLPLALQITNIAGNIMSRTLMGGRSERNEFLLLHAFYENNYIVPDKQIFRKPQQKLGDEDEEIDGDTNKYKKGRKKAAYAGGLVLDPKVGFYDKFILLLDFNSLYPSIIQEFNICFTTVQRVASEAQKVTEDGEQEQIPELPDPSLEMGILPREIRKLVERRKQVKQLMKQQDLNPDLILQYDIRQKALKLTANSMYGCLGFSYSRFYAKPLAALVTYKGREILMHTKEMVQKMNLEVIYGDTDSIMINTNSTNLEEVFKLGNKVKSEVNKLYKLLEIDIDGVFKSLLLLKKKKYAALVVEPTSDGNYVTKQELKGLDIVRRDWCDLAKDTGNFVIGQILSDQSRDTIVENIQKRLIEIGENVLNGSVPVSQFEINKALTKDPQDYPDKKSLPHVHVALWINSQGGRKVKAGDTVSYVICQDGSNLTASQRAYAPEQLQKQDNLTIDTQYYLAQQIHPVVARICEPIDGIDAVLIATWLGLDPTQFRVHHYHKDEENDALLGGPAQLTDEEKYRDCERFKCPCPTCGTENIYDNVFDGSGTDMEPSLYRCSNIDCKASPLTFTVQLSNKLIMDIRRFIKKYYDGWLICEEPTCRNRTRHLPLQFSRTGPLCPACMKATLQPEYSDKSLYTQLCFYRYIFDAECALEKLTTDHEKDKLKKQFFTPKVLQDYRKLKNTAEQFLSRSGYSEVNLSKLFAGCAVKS

[7] = system: Human immunodeficiency virus 1; experiment: Antiviral activity against HIV1 in human MT4 cell assessed as inhibition of virus spread in presence of 10% fetal bovine serum; format: functional; settings: Human immunodeficiency virus 1, MT4; read-out: CIC95
In short: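 Spread of HIV-1 infection in MT-4 human T-lymphoid cell culture with 10% fetal bovine serum; CIC95 is the concentration inhibiting spread by ≥95%; mean of at least three independent experiments.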

Cytochrome P450 3A4 = Cytochrome P450 3A4 (Homo sapiens, UniProt P08684); experiment: Inhibition of CYP3A4; format: ADME
[8] = Oral bioavailability in rat at 10 mg/kg; format: ADME, organism-based; settings: in vivo; in short: as §2
[9] = Cmax in dog at 2 mg/kg, po; format: ADME, organism-based, Canis lupus familiaris; set-up: dose 2 mg/kg, route oral; settings: in vivo; in short: as §2
[10] = Half life in rat at 3 mg/kg, iv; format: ADME, organism-based; set-up: dose 3 mg/kg, route intravenous; settings: in vivo; in short: as §2
Cytochrome P450 2C19 = Cytochrome P450 2C19 (Homo sapiens, UniProt P33261); experiment: Inhibition of CYP2C19; format: ADME
[11] = target: Voltage-gated inwardly rectifying potassium channel KCNH2 (Homo sapiens, UniProt Q12809); experiment: Inhibition of human ERG
[12] = Plasma clearance in rhesus monkey at 2 mg/kg, iv or 10 mg/kg, po; format: ADME, organism-based, Macaca mulatta
In short: (§3)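 Rhesus dosed 2 mg/kg iv in DMSO; oral arm 10 mg/kg as 0.5% methylcellulose suspension; plasma clearance and iv half-life.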

[13] = Inhibition of recombinant HIV1 integrase strand transfer activity
Canis familiaris [14] = experiment: Oral bioavailability in dog at 2 mg/kg; format: ADME, organism-based, Canis lupus familiaris; settings: in vivo; in short: as §2
[15] = Inhibition of HIV-RNase-H; set-up: species or system Human immunodeficiency virus
Cytochrome P450 2D6 = Cytochrome P450 2D6 (Homo sapiens, UniProt P10635); experiment: Inhibition of CYP2D6; format: ADME
Liver = experiment: Metabolic stability in dog liver microsomes in presence of NADPH and UDPGA; format: ADME, Canis lupus familiaris, Microsome; in short: as §1
[16] = Protein binding in dog plasma; format: ADME, cell-free, Canis lupus familiaris; settings: read-out: PPB (converted)
In short: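 Plasma protein binding measured by ultrafiltration after incubation at 37 °C for 1 h.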

[17] = Half life in rhesus monkey at 2 mg/kg, iv; format: ADME, organism-based, Macaca mulatta; set-up: dose 2 mg/kg, route intravenous; settings: in vivo; in short: as §3
[18] = Oral bioavailability in rhesus monkey at 10 mg/kg; format: ADME, organism-based, Macaca mulatta; settings: in vivo
Liver microsomes [19] = experiment: Metabolic stability in human liver microsomes in presence of NADPH and UDPGA; format: ADME, Microsome; in short: as §1
[20] = Cmax in dog at 4 mg/kg, po; format: ADME, organism-based, Canis lupus familiaris; set-up: dose 4 mg/kg, route oral; settings: in vivo; in short: as §2
[21] = Volume of distribution at steady state in rhesus monkey at 2 mg/kg, iv or 10 mg/kg, po; settings: in vivo, read-out: Vdss
[22] = Protein binding in rat plasma; format: ADME, cell-free; settings: read-out: PPB (converted)
In short: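 Plasma protein binding was measured by ultrafiltration after a 1 h incubation of compound in plasma at 37 °C.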

DNA polymerase beta = DNA polymerase beta (Homo sapiens, UniProt P06746); experiment: Inhibition of human DNA polymerase beta
[23] = Volume of distribution at steady state in rat at 3 mg/kg, iv or 10 mg/kg, po; format: ADME, organism-based; settings: in vivo, read-out: Vdss
In short: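 Rats received 3 mg/kg intravenously in DMSO/PEG400/H₂O (20%-60%-20%) and 10 mg/kg orally as a 1% methylcellulose suspension. Volume of distribution was derived from the plasma profiles.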

[24] = system: Human immunodeficiency virus 1; experiment: Antiviral activity against HIV1 in human MT4 cell assessed as inhibition of virus spread in presence of 50% normal human serum; format: functional; settings: Human immunodeficiency virus 1, MT4; read-out: CIC95
In short: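 Spread of HIV-1 infection in MT-4 human T-lymphoid cell culture with 50% normal human serum; CIC95 is the concentration inhibiting spread by ≥95%; mean of at least three independent experiments.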

[25] = Volume of distribution at steady state in dog at 1 mg/kg, iv or 2 mg/kg, po; settings: in vivo, read-out: Vdss
Canis familiaris [26] = experiment: AUC in dog at 2 mg/kg, po; format: ADME, organism-based, Canis lupus familiaris, Plasma; set-up: dose 2 mg/kg, route oral; settings: in vivo; in short: as §2
[27] = Plasma clearance in rat at 3 mg/kg, iv or 10 mg/kg, po; format: ADME, organism-based
[28] = Inhibition of human DNA polymerase gamma
[29] = Plasma clearance in rat at 3 mg/kg, po or 3 mg/kg, iv; format: ADME, organism-based; in short: as §2
[30] = Plasma clearance in dog at 1 mg/kg, iv or 4 mg/kg, po; format: ADME, organism-based, Canis lupus familiaris; in short: as §2
[31] = Volume of distribution at steady state in dog at 1 mg/kg, iv or 4 mg/kg, po; format: ADME, organism-based, Canis lupus familiaris; settings: in vivo, read-out: Vdss
In short: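 Dogs received 1 mg/kg intravenously in DMSO/PEG400/H₂O (20%-40%-40%) and 4 mg/kg orally as a 1% methylcellulose suspension. Volume of distribution was derived from the plasma concentration data.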

[32] = Oral bioavailability in rat at 3 mg/kg; format: ADME, organism-based; settings: in vivo; in short: as §2
[33] = Oral bioavailability in dog at 4 mg/kg; format: ADME, organism-based, Canis lupus familiaris; settings: in vivo; in short: as §2
[34] = Cmax in rat at 10 mg/kg, po; format: ADME, organism-based; set-up: dose 10 mg/kg, route oral; settings: in vivo; in short: as §2
[35] = AUC in rat at 3 mg/kg, po; format: ADME, organism-based; set-up: dose 3 mg/kg, route oral; settings: plasma; in short: as §2
[36] = Cmax in rat at 3 mg/kg, po; format: ADME, organism-based; set-up: dose 3 mg/kg, route oral; settings: in vivo; in short: as §2
[37] = Volume of distribution at steady state in rat at 3 mg/kg, iv or 3 mg/kg, po; format: ADME, organism-based; settings: in vivo, read-out: Vdss
[38] = AUC in rat at 10 mg/kg, po; format: ADME, organism-based; set-up: dose 10 mg/kg, route oral; settings: plasma; in short: as §2

Chain of Cytochrome P450 3A4 (P08684 whole entry): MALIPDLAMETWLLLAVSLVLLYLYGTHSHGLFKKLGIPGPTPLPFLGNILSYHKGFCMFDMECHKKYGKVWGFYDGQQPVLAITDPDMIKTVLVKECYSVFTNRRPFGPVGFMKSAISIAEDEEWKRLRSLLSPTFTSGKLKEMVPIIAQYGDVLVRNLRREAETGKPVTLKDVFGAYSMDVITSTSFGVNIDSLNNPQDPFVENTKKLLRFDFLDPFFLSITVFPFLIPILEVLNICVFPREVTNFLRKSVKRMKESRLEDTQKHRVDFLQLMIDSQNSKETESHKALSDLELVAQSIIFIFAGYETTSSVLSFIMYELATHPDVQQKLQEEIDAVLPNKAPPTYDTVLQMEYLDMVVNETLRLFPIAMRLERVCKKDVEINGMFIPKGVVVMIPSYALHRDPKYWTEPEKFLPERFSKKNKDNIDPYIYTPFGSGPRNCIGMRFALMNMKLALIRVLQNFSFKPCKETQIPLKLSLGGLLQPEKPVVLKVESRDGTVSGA
Chain of Cytochrome P450 2C19 (P33261 whole entry): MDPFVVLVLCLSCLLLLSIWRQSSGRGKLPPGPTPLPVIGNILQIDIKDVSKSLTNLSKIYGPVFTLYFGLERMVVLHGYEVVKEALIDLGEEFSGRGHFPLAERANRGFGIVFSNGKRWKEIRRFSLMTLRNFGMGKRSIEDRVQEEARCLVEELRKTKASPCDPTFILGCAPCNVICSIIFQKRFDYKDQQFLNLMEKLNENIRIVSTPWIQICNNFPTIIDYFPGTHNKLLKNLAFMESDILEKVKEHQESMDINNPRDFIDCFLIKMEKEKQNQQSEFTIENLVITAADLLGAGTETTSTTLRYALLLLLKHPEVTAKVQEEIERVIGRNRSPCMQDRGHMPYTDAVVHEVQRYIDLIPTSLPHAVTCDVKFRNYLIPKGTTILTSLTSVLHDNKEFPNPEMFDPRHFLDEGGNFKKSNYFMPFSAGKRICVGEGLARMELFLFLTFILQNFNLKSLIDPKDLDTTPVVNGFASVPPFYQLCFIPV
Chain of Voltage-gated inwardly rectifying potassium channel KCNH2 (Q12809 whole entry): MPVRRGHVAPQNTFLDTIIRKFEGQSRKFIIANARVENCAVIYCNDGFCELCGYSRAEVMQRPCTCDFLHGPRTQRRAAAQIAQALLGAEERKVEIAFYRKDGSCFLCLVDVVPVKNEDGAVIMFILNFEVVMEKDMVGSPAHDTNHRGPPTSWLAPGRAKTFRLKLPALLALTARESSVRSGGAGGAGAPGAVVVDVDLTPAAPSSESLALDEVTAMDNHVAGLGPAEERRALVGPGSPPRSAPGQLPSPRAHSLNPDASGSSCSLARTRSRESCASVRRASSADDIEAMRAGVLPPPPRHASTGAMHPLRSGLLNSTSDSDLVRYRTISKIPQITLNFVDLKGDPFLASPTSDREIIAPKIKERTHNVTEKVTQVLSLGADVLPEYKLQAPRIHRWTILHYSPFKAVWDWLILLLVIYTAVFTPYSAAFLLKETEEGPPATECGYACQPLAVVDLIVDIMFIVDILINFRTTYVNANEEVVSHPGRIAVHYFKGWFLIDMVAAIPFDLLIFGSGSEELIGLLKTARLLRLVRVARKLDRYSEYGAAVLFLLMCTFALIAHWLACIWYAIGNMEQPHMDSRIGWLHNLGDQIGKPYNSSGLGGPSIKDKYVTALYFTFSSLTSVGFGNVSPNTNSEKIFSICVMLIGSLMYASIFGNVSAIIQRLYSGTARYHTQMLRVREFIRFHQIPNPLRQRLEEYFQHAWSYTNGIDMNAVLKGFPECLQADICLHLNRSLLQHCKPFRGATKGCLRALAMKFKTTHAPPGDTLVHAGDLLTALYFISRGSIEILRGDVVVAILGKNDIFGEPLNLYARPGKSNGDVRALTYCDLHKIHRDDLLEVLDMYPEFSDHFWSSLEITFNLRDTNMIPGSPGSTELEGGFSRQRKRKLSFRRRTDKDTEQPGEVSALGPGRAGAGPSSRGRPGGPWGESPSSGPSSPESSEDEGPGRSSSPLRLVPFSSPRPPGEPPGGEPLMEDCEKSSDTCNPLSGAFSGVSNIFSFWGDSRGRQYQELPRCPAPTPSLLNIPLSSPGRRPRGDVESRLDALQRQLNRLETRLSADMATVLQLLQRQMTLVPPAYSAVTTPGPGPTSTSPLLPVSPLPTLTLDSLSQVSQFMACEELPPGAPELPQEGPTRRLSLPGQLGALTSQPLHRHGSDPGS
Chain of Cytochrome P450 2C9 (P11712 whole entry): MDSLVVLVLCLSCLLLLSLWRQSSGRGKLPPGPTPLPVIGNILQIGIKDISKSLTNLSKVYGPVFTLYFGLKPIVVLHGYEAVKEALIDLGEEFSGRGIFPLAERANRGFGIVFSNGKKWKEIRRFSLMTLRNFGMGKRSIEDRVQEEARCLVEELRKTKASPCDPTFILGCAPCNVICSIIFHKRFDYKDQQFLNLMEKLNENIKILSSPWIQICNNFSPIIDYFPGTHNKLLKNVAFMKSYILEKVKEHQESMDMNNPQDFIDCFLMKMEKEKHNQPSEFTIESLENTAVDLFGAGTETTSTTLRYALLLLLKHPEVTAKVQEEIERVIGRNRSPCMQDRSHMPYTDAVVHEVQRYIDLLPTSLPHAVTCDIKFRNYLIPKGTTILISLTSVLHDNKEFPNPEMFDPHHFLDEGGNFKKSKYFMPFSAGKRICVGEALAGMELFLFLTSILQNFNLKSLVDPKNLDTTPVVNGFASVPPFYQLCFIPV
Chain of Cytochrome P450 2D6 (P10635 whole entry): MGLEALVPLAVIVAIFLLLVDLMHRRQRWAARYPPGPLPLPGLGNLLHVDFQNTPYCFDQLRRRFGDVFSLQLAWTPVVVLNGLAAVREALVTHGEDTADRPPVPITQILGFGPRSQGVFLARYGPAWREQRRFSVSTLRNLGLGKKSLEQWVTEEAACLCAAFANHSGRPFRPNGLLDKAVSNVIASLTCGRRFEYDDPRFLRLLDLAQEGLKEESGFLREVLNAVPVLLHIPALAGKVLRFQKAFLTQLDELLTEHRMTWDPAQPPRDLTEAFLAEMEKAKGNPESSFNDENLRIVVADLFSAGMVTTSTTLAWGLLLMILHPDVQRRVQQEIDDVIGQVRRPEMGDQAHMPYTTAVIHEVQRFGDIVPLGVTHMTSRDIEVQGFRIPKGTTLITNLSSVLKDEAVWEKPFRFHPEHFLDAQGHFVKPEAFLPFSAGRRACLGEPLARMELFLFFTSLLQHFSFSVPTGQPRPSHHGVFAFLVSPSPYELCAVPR

SMILES: CN(C)C(=O)C(=O)N(C)[C@H]1CCCCn2c1nc(C(=O)NCc1ccc(F)cc1)c(O)c2=O
- Stability (Liver microsomes [1]): 11 µL/min/mg
- Cmax [2]: 10 µM
- AUC [3]: 14 µM·h
- AUC [4]: 37 µM·h
- fraction unbound (Homo sapiens): 0.19
- half-life [5]: 2.1 h
- IC50 (Cytochrome P450 2C9): 75000 nM
- IC50 [6]: > 10000 nM
- IC95 [7]: 10 nM
- IC50 (Cytochrome P450 3A4): > 100000 nM
- bioavailability [8]: 64%
- Cmax [9]: 25 µM
- half-life [10]: 7.4 h
- IC50 (Cytochrome P450 2C19): > 100000 nM
- IC50 [11]: > 10000 nM
- clearance [12]: 8 mL/min/kg
- IC50 [13]: 12 nM
- F (Canis familiaris [14]): 61%
- IC50 [15]: > 50000 nM
- IC50 (Cytochrome P450 2D6): > 100000 nM
- Stability (Liver): 4 µL/min/mg
- fraction unbound [16]: 0.24
- half-life [17]: 2.6 h
- bioavailability [18]: 31%
- Stability (Liver microsomes [19]): 3 µL/min/mg
- Cmax [20]: 27 µM
- Vd [21]: 0.7 L/kg
- fraction unbound [22]: 0.06
- IC50 (DNA polymerase beta): > 10000 nM
- Vd [23]: 0.7 L/kg
- IC95 [24]: 13 nM
- Vd [25]: 0.9 L/kg
- AUC (Canis familiaris [26]): 31 µM·h
- clearance [27]: 7 mL/min/kg
- IC50 [28]: > 10000 nM

SMILES: CN(C)C(=O)C(=O)N(C)[C@H]1CCCn2c1nc(C(=O)NCc1ccc(F)cc1)c(O)c2=O
- fraction unbound (Homo sapiens): 0.37
- clearance [29]: 11 mL/min/kg
- half-life [5]: 1.7 h
- clearance [30]: 15 mL/min/kg
- Vd [31]: 1.2 L/kg
- bioavailability [32]: 47%
- IC95 [7]: 33 nM
- bioavailability [33]: 39%
- half-life [10]: 14 h
- IC50 [13]: 12 nM
- fraction unbound [16]: 0.34
- Cmax [34]: 2.5 µM
- AUC [35]: 2.5 µM·h
- Cmax [36]: 2 µM
- fraction unbound [22]: 0.16
- IC95 [24]: 43 nM
- Vd [37]: 3 L/kg
- AUC [38]: 3.8 µM·h
